Data as given in ChEMBL document CHEMBL1145326, “Antimycobacterial agents. Novel diarylpyrrole derivatives of BM212 endowed with high activity toward Mycobacterium tuberculosis and low cytotoxicity” (2006).
Converted amounts (≈) assume the structure as drawn.

Legend:
[1] = system: Mycobacterium marinum; assay: Antibacterial activity against Mycobacterium marinum; format: functional
How it was run: (§1)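 MIC by serial 2-fold tube dilution. Compound DMSO stocks were filter-sterilised (0.2 µm) and diluted in water. Tubes were inoculated with 10⁵–10⁶ CFU/mL of each mycobacterium and incubated at 37 °C for 3–21 days. Each run included a drug-free control tube. Values are in µg/mL.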

[2] = system: Mycobacterium tuberculosis; assay: Antibacterial activity against Mycobacterium tuberculosis 103471; format: functional; how it was run: as §1
[3] = system: Vero; assay: Protection index, cytotoxicity against Vero cell line/antibacterial activity against Mycobacterium tuberculosis 103471; format: functional
How it was run: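 Protection index is the ratio of Vero-cell MNTD₅₀ (cell counts after 5-day exposure) to the MIC against M. tuberculosis CIP 103471. The MIC came from 2-fold tube dilution, inoculum 10⁵–10⁶ CFU/mL, 37 °C.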

[4] = system: Mycolicibacterium smegmatis; assay: Antibacterial activity against Mycobacterium smegmatis; format: functional; how it was run: as §1
[5] = system: Mycobacterium avium; assay: Antibacterial activity against Mycobacterium avium; format: functional; how it was run: as §1
[6] = system: Vero; assay: Cytotoxicity against Vero cell line; format: functional, Chlorocebus sabaeus
How it was run: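 Vero cells were cultured for 24 h, then the medium was replaced with medium holding decreasing compound concentrations. After 5 days the cells were trypsinised and counted in a Neubauer chamber, in triplicate. MNTD₅₀ (µg/mL) is the concentration that decreased cell multiplication by less than 50% of control.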

Row | Compound | MIC [1] | MIC [2] | PI [3] | MIC [4] | MIC [5] | Maximal non-toxic dose 50 [6]
1 | Cc1ccccc1-c1cc(CN2CCSCC2)c(C)n1-c1ccc(F)cc1 | > 16 µg/mL | 4 µg/mL (≈ 10.5 µM) | 2 | > 16 µg/mL | 8 µg/mL (≈ 21 µM) | 8 µg/mL
2 | Cc1c(CN2CCN(C)CC2)cc(-c2ccc(F)cc2)n1-c1ccc(Cl)cc1Cl | 8 µg/mL (≈ 18.5 µM) | 4 µg/mL (≈ 9.25 µM) | 0.5 | > 16 µg/mL | 4 µg/mL (≈ 9.25 µM) | 2 µg/mL
3 | Cc1c(CN2CCN(C)CC2)cc(-c2ccc(F)cc2F)n1-c1ccc(F)cc1 | > 16 µg/mL | 4 µg/mL (≈ 10 µM) | 2 | > 16 µg/mL | 16 µg/mL (≈ 40.1 µM) | 8 µg/mL
4 | Cc1c(CN2CCSCC2)cc(-c2ccc(F)cc2F)n1-c1ccc(F)cc1 | 16 µg/mL (≈ 39.8 µM) | 0.5 µg/mL (≈ 1.24 µM) | 32 | > 16 µg/mL | 16 µg/mL (≈ 39.8 µM) | 16 µg/mL
5 | Cc1cccc(-n2c(-c3ccc(F)cc3)cc(CN3CCN(C)CC3)c2C)c1 | > 16 µg/mL | 16 µg/mL (≈ 42.4 µM) | 1 | > 16 µg/mL | > 16 µg/mL | 16 µg/mL
6 | Cc1c(CN2CCN(C)CC2)cc(-c2ccc(F)cc2)n1-c1ccccc1Cl | > 16 µg/mL | 4 µg/mL (≈ 10.1 µM) | 2 | > 16 µg/mL | > 16 µg/mL | 8 µg/mL
7 | Cc1cccc(-c2cc(CN3CCSCC3)c(C)n2-c2ccc(F)cc2)c1 | > 16 µg/mL | 2 µg/mL (≈ 5.26 µM) | 2 | > 16 µg/mL | 8 µg/mL (≈ 21 µM) | 4 µg/mL
8 | Cc1c(CN2CCN(C)CC2)cc(-c2ccc(Cl)cc2Cl)n1-c1ccc(F)cc1 | > 16 µg/mL | 8 µg/mL (≈ 18.5 µM) | 2 | > 16 µg/mL | 2 µg/mL (≈ 4.63 µM) | 16 µg/mL
9 | Cc1cccc(-n2c(-c3ccc(F)cc3)cc(CN3CCSCC3)c2C)c1 | > 16 µg/mL | 4 µg/mL (≈ 10.5 µM) | 2 | > 16 µg/mL | 16 µg/mL (≈ 42 µM) | 8 µg/mL
10 | Cc1c(CN2CCN(C)CC2)cc(-c2ccccc2F)n1-c1ccc(F)cc1 | > 16 µg/mL | > 16 µg/mL | – | > 16 µg/mL | > 16 µg/mL | 4 µg/mL
11 | Cc1c(CN2CCSCC2)cc(-c2ccc(F)cc2)n1-c1ccc(F)cc1F | 16 µg/mL (≈ 39.8 µM) | 2 µg/mL (≈ 4.97 µM) | 8 | > 16 µg/mL | 16 µg/mL (≈ 39.8 µM) | 16 µg/mL
12 | Cc1c(CN2CCN(C)CC2)cc(-c2ccc(F)cc2)n1-c1ccc(F)cc1F | 16 µg/mL (≈ 40.1 µM) | 16 µg/mL (≈ 40.1 µM) | 1 | > 16 µg/mL | 16 µg/mL (≈ 40.1 µM) | 16 µg/mL
13 | Cc1ccccc1-n1c(-c2ccc(F)cc2)cc(CN2CCSCC2)c1C | > 16 µg/mL | 8 µg/mL (≈ 21 µM) | 2 | > 16 µg/mL | 16 µg/mL (≈ 42 µM) | 16 µg/mL
14 | Cc1c(CN2CCSCC2)cc(-c2ccccc2F)n1-c1ccc(F)cc1 | > 16 µg/mL | 0.5 µg/mL (≈ 1.3 µM) | 32 | > 16 µg/mL | 16 µg/mL (≈ 41.6 µM) | 16 µg/mL
15 | Cc1ccc(-n2c(-c3ccc(F)cc3)cc(CN3CCSCC3)c2C)cc1 | 8 µg/mL (≈ 21 µM) | 1 µg/mL (≈ 2.63 µM) | 32 | 16 µg/mL (≈ 42 µM) | 8 µg/mL (≈ 21 µM) | 32 µg/mL
16 | Cc1ccc(-n2c(-c3ccc(F)cc3)cc(CN3CCN(C)CC3)c2C)cc1 | 8 µg/mL (≈ 21.2 µM) | 16 µg/mL (≈ 42.4 µM) | 0.5 | > 16 µg/mL | 16 µg/mL (≈ 42.4 µM) | 8 µg/mL
